From PubChem BioAssay come the findings set out here.

The nature of assay [1]: inhibitors of TNFa-induced NFkB p65 translocation, primary screen, imaging, HUVEC, MLSMR starter and 10KST1 sets (AID 438;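 active means inhibition above 20% together with a positive visual image hit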;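 further: compound added about 3h40 before a 20 min TNFalpha stimulation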;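 on inhibition: signal is the nuclear over cytoplasmic p65 intensity ratio per well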). The note with it: HUVEC TNFa-induced p65 nuclear translocation; cell count: measured here: nuclei count (cytotoxicity indicator), at 2.08 µM; inhibition: at 2 µM, stronger effect = higher value, 0% TNFa-plus-vehicle, 100% no-TNFa wells.
A short description of assay [2]: endothelial E-selectin expression blockers – imaging, HUVEC, immunofluorescence, MLSMR starter and 10KST1 sets, primary screen (AID 487;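 active means visually confirmed hit in the image check and inhibition above 20%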;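 on inhibition: signal is fraction of cell area covered by stained E-selectin grains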;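 on nuclei count: 100% = median nuclei count of all wells on the same plate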). The note with it: HUVEC TNFalpha-induced E-selectin immunofluorescence imaging, at 2 µM; inhibition: stronger effect = higher value; nuclei count: measured here: cell number, toxicity.
A short description of assay [3]: Primary imaging screen for DUSP6 inhibitors that restore phospho-Erk in transfected HeLa cells, chemical complementation (AID 609).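 On inhibition: phospho-Erk level distribution per well compared with pooled transfected vehicle control wells.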 The following applies: HeLa MKP-3 transfected, phospho-Erk imaging KS statistic, at 10 µM, cells stimulated with TPA for 15 min.
Assay [4] concerns the target Dual specificity protein phosphatase 6 (Homo sapiens) (UniProt Q16828). Described as above. The following applies: HeLa MKP-3 transfected, phospho-Erk imaging KS statistic; at 10 µM; stronger effect = higher value; cells stimulated with TPA for 15 min.
The target of assay [5] is Voltage-gated potassium channel subunit beta-2 (Rattus norvegicus) (UniProt P62483). The experiment in a line: inhibitors of rat Kvbeta2 reductase activity – biochemical, NADPH fluorescence, primary screen (AID 622;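 active means fluorescence slope higher than the sample average by over 3 SD, cut at about -0.22 in these data, passing the limit was not always enough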;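 further: slope of raw intensity against log time taken from 70 to 1610 s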). The following applies: recombinant KvBeta, 4-cyanobenzaldehyde reduction, at 10 µM, stronger effect = higher value.
For assay [6] the target is unchanged. The experiment in a line: enhancers of rat Kvbeta2 NADPH turnover – biochemical, NADPH fluorescence, primary screen (AID 623;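 active means NADPH fluorescence slope more negative than the mean of all samples by about 3 SD, 99.7% confidence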;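 further: fluorescence intensity change per second fitted from 20 to 320 s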). The note with it: Recombinant KvBeta, NADPH fluorescence decrease slope, 10 min; at 10 µM; stronger effect = lower value.
Assay [7] has as its target Muscarinic acetylcholine receptor M4 (Homo sapiens) (UniProt P08173). Description: M4-linked GIRK flux change, two-sided – cell-based, HEK293 M4/GIRK, thallium flux, BTC-AM, M4 allosteric agonist project, primary screen (AID 625;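 active means fluorescence slope after compound addition differing from the mean of all tested samples at 99.7% confidence, mostly higher but some lower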;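 further: thallium influx through GIRK channels coupled to M4 in HEK293 cells with BTC-AM dye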). The following applies: at 10 µM, actives lie on both sides. The procedure, abridged: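 Assay system: HEK293 cells with M4 receptor and GIRK channels / Controls: carbachol and DMSO controls / Schedule: 1 h dye loading, 2 min kinetic read / Technique: kinetic fluorescence with BTC-AM dye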

Assay [8] is described as follows: inhibitors of larval lipid processing in zebrafish, primary screen, whole organism, PED6 fluorescence, gall bladder and intestine (AID 686;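 active means a full or partial loss of lipid-probe fluorescence in the fish gall bladder, intestine or both, judged by eye; inactive means no fluorescence loss, or compound toxic to the fish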;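 further: signal comes from phospholipase A2 cleavage of quenched PED6 carried via bile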). The following applies: Zebrafish larvae PED6 lipid processing, fluorescence scoring; screened at 20 µM (by protocol). The procedure, abridged: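 Doses: 20 µM single dose. Test system: live zebrafish larvae aged 5-7 days, whole organism. Quantity: five larvae per well. Measured by: By-eye fluorescence microscopy. Reagent: ingested quenched lipid PED6 at 100 nM. Read-out: visual per-well fluorescence inhibition score. Times: overnight exposure of larvae to compound plus PED6.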

Assay [9] in a line: loss of swimming-algae plug formation – whole organism, Chlamydomonas reinhardtii, WT vs cilia-less mutant, absorbance, 96-well, primary screen (AID 463189;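 active means inhibition at or above 50% relative to wild type and mutant plate controls; inactive means inhibition below 50%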;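 further: 0% = wild type cc124 cells in DMSO and 100% = ciliumless bld1 mutant cells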). The note with it: Chlamydomonas reinhardtii gravitaxis, OD600 absorbance, 2 days; at 10 µM; stronger effect = higher value.
[10] abbreviates: measured here: cell density z-score.
Where [11] appears, read: measured here: nuclear c-Myc green intensity z-score.
The mark [12] stands for this setting: measured here: nuclear pErk red intensity z-score, stronger effect = higher value.

Active and inactive are the calls of the source.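 How the source made its calls, unless noted: active means compounds giving at least 50% inhibition in the cell-based MKP-3 phosphatase rescue imaging test; inactive means the rest.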

Chain of Dual specificity protein phosphatase 6 (Homo sapiens) (Q16828 whole entry, looked up): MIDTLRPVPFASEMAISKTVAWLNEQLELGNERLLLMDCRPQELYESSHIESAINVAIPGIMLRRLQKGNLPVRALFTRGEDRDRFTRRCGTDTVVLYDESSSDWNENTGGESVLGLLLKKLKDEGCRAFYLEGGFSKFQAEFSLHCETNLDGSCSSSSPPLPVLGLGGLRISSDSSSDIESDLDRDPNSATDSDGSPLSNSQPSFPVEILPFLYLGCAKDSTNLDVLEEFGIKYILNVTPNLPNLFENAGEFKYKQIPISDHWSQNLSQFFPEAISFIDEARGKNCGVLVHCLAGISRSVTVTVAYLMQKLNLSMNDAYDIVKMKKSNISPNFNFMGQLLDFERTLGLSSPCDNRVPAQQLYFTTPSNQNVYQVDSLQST
Chain of Muscarinic acetylcholine receptor M4 (Homo sapiens) (P08173 whole entry, looked up): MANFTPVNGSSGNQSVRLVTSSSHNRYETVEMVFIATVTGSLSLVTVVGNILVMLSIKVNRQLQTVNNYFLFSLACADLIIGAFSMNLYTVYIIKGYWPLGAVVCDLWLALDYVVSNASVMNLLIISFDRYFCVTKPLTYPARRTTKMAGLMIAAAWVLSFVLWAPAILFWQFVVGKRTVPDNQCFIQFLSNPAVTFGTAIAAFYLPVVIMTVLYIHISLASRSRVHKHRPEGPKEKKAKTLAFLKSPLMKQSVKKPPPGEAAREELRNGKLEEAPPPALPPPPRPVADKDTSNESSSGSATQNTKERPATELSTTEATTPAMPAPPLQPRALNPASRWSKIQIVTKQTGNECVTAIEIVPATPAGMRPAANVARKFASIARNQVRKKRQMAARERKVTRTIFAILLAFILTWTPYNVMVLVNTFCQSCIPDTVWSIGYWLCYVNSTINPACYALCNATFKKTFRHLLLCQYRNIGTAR
Chain of Voltage-gated potassium channel subunit beta-2 (Rattus norvegicus) (P62483 whole entry, looked up): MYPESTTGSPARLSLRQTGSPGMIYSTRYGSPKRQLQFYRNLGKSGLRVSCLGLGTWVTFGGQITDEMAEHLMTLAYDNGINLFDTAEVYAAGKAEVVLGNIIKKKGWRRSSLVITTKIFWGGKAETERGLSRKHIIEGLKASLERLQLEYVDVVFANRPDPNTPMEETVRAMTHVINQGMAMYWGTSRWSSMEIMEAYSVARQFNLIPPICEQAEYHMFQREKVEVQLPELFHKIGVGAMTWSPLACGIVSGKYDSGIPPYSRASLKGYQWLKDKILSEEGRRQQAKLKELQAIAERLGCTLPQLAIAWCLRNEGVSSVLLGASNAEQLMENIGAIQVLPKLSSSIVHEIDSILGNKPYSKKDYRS

For `COc1cc(C2C(C(C)=O)=C(O)C(=O)N2c2ccc(Br)cn2)ccc1O` (configuration not stated), in assay [1], the cell count is 406. For the same compound, the inhibition (in general, the drop in the measured response relative to a control, in per cent) in [1] is -8.5% (inactive); in assay [2] it was -148% (inactive); in assay [4], -2.59% (inactive); in assay [9], 23.7% (inactive). In addition, in [2], the nuclei count worked out at 180%. The z-score was -0.216 in assay [3] (setting [10]), -0.848 in assay [3] (setting [11]) and 0.128 in [3] (setting [12]). Also, the fluorescence slope was -0.446 (inactive) in [5] and 0.00394 (inactive) in [7]. Also, in [6], the NADPH fluorescence slope is -0.000114 (inactive). Moreover, the compound was classed as inactive in assay [8].

In the case of `CCc1nc(NCC2CCCO2)c(C#N)c2c1COC(C)(C)C2` (configuration not stated), the cell count in assay [1] amounted to 550. Also, the inhibition in assay [1] is -12.7% (inactive); in assay [2] it was 2% (inactive); in assay [4] it was 1.9e-07% (inactive); in assay [9] it was -12.9% (inactive). For the same compound, the nuclei count in assay [2] worked out at 127%. The z-score in [3] (setting [10]) is -0.137; in assay [3] (setting [11]) it was -0.0587; in assay [3] (setting [12]), 0.863. Moreover, the fluorescence slope is -0.316 (inactive) in assay [5] and 0.00695 (inactive) in assay [7]. In assay [6], the NADPH fluorescence slope was -4e-05 (inactive). Further, the compound was called inactive in [8].

For `COc1ccc(CCn2c(C)cc3c(c2=O)C(c2ccc4c(c2)OCO4)C(C#N)=C(N)O3)cc1OC` (configuration not stated), the cell count in assay [1] worked out at 697. For the same compound, the inhibition is -0.5% (inactive) in assay [1], -141% (inactive) in assay [2], 9.61% (inactive) in assay [4] and 5.67% (inactive) in [9]. The compound further showed a nuclei count in assay [2] of 170%. Also, the results for the z-score in assay [3] (setting [10]), in [3] (setting [11]) and in assay [3] (setting [12]) were 1.12, 0.0675 and -1.33, respectively. For the same compound, the fluorescence slope in assay [5] was -0.468 (inactive); in assay [7], 0.00505 (inactive). Besides, the NADPH fluorescence slope in assay [6] was -4.4e-05 (inactive). Further, the compound was classed as inactive in assay [8].

As to `Cn1c(OCc2cccnc2)nc2c1c(=O)n(Cc1ccccc1)c(=O)n2C`, the cell count in assay [1] stood at 719. For the same compound, the inhibition was -11.2% (inactive) in assay [1], -145% (inactive) in [2], 25.8% (inactive) in assay [4] and 21.1% (inactive) in assay [9]. In [2], this compound came in with a nuclei count of 176%. The results for the z-score in assay [3] (setting [10]), in assay [3] (setting [11]) and in assay [3] (setting [12]) were 1.38, -0.255 and -1.04, respectively. Further, the values for the fluorescence slope in [5] and in [7] were -0.489 (inactive) and 0.00844 (inactive), respectively. Also, the NADPH fluorescence slope in assay [6] was -5.3e-05 (inactive). The result in assay [8] was inactive.

With `Cc1c2c([n+]3n1CCC3)CC(C)(C)CC2=O`, the cell count in assay [1] is 617. The inhibition is 10.2% (inactive) in assay [1], -23.3% (inactive) in assay [2], -7.67% (inactive) in assay [4] and -11.5% (inactive) in [9]. For the same compound, the nuclei count in assay [2] came to 121%. Further, the z-score was -0.832 in assay [3] (setting [10]), 1.36 in assay [3] (setting [11]) and 0.404 in assay [3] (setting [12]). Also, the fluorescence slope in assay [5] was -0.443 (inactive); in [7], 0.00512 (inactive). Besides, in assay [6], the NADPH fluorescence slope is -3.2e-05 (inactive). Also, the result in assay [8] was inactive.

Turning to `O=C(c1ccccc1)c1cc(-c2ccccc2)on1`, the cell count in assay [1] came out at 589. The inhibition in [1] is -3.4% (inactive); in assay [2], -39.7% (inactive); in [4], -13.3% (inactive); in assay [9] it was -6.04% (inactive). The compound further registered a nuclei count in [2] of 118%. In addition, the z-score in assay [3] (setting [10]) is -0.313; in assay [3] (setting [11]), -0.603; in [3] (setting [12]), 0.519. For the same compound, the fluorescence slope in assay [5] was -0.41 (inactive); in assay [7], 0.00548 (inactive). Besides, in assay [6], the NADPH fluorescence slope is -7.5e-05 (inactive). For the same compound, the compound was called inactive in assay [8].

On to `N#CC(C#N)C(c1ccsc1)c1c(-c2ccccc2)[nH][nH]c1=O` (configuration not stated), for which the cell count in [1] worked out at 712. The inhibition in assay [1] is -0.5% (inactive); in assay [2], -88.8% (inactive); in [4], -4.27% (inactive); in assay [9], 3.19% (inactive). In addition, in assay [2], the nuclei count stood at 169%. For the same compound, the z-score in [3] (setting [10]) is 0.118; in assay [3] (setting [11]) it was -0.0424; in assay [3] (setting [12]), 0.886. Further, the fluorescence slope was -0.495 (inactive) in assay [5] and 0.00622 (inactive) in [7]. The NADPH fluorescence slope in assay [6] is -6.9e-05 (inactive). In addition, the compound was called inactive in assay [8].

For the compound `CC(C)c1nc(NCCN2CCOCC2)c(C#N)c2c1COC(C)(C)C2`, the cell count in assay [1] is 401. Further, the inhibition is -10.6% (inactive) in assay [1], -276% (inactive) in [2], -0.584% (inactive) in assay [4] and 71.3% (active) in assay [9]. For the same compound, the nuclei count in assay [2] was found to be 186%. The values for the z-score in assay [3] (setting [10]), in [3] (setting [11]) and in [3] (setting [12]) were -0.66, -0.209 and 1.4, respectively. The fluorescence slope in assay [5] is -0.473 (inactive); in assay [7] it was 0.00407 (inactive). The NADPH fluorescence slope in [6] was -0.000118 (inactive). In addition, the call in assay [8] was inactive.

Consider `CCN(CC)C(=O)COn1c(SCC(=O)N(CC)CC)nc2ccccc2c1=O`, for which the cell count in assay [1] was 714. Moreover, the inhibition in assay [1] is 1% (inactive); in [2] it was 10.1% (inactive); in assay [4], -1.12% (inactive); in assay [9], -1.16% (inactive). In assay [2], this compound registered a nuclei count of 161%. The z-score in [3] (setting [10]) is -0.154; in [3] (setting [11]), -0.248; in [3] (setting [12]), 0.329. For the same compound, the fluorescence slope in assay [5] is -0.42 (inactive); in assay [7] it was 0.00498 (inactive). The NADPH fluorescence slope in assay [6] is -4.1e-05 (inactive). Also, the call in [8] was inactive.
